Holding throughout (type): biochemical
For one assay, the target named is α-glucosidase (maltase) (Saccharomyces cerevisiae, UniProt P53341). The assay can be described thus: α-glucosidase inhibition assay.
The next assay has as its target FAS from chicken liver (Gallus gallus, UniProt P12276). The experiment in a line: FAS inhibition assay. A digest of the protocol: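 Chicken liver FAS (10 µg) with test compound (10–200 µg/mL) in 100 mM potassium phosphate buffer containing 1 mM dithiothreitol, 1 mM EDTA, 10 µM malonyl-CoA, 3 µM acetyl-CoA and 35 µM NADPH. Activity was followed at 37 °C as the change in NADPH absorbance at 340 nm. The blank omitted the enzyme.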

In a further assay the target is XO (Bos taurus, UniProt P80457). The experiment in a line: XO inhibition assay.

The results in this text go back to article PMC10494472 (Saudi Pharmaceutical Journal : SPJ, 2023).

Chain of α-glucosidase (maltase) (P53341 whole entry): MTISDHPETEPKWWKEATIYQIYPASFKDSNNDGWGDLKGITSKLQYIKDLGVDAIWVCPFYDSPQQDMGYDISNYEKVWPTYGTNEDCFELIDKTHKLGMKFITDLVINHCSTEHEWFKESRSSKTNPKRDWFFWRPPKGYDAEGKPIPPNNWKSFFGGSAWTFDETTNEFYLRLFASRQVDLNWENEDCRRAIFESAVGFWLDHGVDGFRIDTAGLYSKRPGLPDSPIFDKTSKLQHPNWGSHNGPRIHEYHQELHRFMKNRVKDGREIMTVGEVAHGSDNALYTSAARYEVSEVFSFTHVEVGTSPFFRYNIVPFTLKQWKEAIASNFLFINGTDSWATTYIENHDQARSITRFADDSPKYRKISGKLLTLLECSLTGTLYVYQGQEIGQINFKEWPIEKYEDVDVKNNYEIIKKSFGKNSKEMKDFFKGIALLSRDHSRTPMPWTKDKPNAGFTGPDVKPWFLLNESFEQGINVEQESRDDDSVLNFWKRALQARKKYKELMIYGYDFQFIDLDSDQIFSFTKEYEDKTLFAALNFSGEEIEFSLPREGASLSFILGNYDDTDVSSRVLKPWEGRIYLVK
Chain of FAS from chicken liver (P12276 whole entry): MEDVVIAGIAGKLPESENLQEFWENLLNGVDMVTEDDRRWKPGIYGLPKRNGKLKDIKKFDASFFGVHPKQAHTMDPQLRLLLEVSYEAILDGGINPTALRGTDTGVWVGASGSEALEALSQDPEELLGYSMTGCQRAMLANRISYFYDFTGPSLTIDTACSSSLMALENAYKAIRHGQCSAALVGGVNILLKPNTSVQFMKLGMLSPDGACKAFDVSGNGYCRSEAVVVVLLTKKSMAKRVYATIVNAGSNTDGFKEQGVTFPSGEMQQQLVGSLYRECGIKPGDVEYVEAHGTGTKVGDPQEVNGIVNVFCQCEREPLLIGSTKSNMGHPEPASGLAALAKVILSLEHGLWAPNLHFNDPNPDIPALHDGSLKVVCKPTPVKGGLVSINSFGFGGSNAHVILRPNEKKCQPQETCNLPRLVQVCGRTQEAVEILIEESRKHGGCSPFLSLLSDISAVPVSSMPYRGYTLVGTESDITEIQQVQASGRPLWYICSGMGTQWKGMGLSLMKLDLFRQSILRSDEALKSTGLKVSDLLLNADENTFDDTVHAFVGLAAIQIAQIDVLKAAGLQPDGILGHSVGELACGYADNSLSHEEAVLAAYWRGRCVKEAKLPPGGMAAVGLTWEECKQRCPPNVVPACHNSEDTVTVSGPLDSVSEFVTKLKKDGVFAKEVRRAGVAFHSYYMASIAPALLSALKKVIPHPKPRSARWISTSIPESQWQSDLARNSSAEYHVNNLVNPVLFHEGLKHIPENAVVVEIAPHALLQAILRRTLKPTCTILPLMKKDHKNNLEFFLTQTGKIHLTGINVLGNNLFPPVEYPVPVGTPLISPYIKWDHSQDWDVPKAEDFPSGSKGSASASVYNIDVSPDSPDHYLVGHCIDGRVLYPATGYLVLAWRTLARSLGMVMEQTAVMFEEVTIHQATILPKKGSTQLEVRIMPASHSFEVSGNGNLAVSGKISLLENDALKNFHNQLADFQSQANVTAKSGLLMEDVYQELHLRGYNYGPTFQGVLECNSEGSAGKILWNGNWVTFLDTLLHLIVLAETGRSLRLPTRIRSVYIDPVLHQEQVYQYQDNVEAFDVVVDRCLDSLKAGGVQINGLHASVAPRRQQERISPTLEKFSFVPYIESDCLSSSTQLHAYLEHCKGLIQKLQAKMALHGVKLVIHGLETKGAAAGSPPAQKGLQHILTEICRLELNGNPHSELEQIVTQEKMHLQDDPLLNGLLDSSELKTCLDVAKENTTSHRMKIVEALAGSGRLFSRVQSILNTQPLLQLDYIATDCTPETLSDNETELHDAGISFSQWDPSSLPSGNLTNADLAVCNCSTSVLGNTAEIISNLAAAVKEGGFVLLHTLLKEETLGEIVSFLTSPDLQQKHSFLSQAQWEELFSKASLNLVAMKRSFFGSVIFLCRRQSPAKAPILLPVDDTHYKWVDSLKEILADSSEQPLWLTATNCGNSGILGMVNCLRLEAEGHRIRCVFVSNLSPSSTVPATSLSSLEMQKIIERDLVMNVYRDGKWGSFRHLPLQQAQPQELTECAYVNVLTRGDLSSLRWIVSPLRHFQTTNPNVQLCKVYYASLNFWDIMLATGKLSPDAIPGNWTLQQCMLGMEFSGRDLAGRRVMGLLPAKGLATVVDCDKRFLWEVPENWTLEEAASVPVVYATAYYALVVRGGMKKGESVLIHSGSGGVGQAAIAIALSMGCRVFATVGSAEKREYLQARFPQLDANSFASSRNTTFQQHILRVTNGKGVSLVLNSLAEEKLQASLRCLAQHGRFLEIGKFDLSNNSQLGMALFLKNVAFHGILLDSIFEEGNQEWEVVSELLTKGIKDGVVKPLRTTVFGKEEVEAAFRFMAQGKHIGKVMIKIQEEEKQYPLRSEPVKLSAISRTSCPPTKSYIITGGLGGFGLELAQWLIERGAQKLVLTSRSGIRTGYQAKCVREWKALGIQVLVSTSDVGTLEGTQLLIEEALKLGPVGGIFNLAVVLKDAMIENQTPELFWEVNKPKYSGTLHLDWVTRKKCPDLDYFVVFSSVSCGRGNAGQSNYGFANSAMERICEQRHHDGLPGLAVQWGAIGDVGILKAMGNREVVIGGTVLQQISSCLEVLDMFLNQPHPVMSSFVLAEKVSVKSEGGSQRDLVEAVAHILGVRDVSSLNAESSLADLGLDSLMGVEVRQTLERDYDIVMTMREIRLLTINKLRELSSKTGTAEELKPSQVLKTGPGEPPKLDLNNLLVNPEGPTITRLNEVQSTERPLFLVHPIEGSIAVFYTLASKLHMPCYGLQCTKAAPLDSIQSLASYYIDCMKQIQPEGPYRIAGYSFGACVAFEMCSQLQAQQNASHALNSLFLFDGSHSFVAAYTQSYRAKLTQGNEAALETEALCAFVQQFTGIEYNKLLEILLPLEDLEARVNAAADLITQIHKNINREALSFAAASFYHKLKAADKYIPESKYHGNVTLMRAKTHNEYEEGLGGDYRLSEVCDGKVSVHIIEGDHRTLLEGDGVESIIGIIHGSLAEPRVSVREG
Chain of XO (P80457 whole entry): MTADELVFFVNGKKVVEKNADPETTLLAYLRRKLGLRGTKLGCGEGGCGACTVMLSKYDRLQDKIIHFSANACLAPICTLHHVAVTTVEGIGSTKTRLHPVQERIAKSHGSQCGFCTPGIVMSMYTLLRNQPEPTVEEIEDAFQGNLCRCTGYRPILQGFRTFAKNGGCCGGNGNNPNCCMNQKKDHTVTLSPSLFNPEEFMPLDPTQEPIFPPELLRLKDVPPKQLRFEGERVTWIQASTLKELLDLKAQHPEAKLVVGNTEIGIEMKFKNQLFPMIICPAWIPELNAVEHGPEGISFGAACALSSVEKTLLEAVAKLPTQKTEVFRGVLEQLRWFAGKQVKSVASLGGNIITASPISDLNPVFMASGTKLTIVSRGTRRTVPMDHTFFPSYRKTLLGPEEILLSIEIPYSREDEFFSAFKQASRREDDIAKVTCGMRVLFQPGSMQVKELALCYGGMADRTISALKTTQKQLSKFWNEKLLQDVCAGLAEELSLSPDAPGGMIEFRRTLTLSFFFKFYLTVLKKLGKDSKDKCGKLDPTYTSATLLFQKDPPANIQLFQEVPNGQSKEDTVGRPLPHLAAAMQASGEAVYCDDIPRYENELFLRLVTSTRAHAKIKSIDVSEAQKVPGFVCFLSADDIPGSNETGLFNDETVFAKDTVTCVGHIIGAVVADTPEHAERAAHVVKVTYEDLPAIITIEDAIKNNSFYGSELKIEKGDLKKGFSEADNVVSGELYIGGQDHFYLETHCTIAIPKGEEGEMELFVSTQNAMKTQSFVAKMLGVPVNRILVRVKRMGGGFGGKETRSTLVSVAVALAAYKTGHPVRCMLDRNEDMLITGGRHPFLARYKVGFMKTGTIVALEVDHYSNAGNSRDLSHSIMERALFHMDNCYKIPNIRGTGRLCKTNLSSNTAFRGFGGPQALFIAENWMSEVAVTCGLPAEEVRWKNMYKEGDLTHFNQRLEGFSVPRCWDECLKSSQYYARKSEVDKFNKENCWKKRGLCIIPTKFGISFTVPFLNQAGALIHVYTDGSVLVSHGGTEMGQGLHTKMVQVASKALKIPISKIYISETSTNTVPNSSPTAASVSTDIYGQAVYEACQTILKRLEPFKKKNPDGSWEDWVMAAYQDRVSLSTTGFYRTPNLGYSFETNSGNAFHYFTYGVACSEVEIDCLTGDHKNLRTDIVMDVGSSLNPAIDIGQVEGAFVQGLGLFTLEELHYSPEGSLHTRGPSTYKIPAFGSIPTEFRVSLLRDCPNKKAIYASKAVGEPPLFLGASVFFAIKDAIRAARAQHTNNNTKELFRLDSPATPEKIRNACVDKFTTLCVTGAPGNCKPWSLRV

The IC50 is the concentration that gives 50% inhibition. A high value points to weaker potency in that assay. Consider `C=C(C)[C@@H]1CC[C@]2(C)CC[C@]3(C)[C@H](CC[C@@H]4[C@@]5(C)CC[C@H](O)C(C)(C)[C@@H]5CC[C@]43C)[C@@H]12` [Compound 1, lupeol], for which the half-inhibitory concentration (IC50) at α-glucosidase (maltase) is 101 µM; on FAS from chicken liver, 98.3 µM; against XO, 109 µM.
Take `COc1ccc(-c2cc(=O)c3c(O)cc(O)c(-c4cc(-c5cc(=O)c6c(O)cc(O)cc6o5)ccc4O)c3o2)cc1` [Compound 3, podocarpusflavone A]: the concentration for half-maximal inhibition (IC50) on FAS from chicken liver is 43.6 µM.
Regarding `O=c1cc(-c2ccc(O)c(-c3c(O)cc(O)c4c(=O)cc(-c5ccc(O)cc5)oc34)c2)oc2cc(O)cc(O)c12` [Compound 4, amentoflavone], the IC50 is 92.8 µM against α-glucosidase (maltase) and 75 µM at FAS from chicken liver.
`C=C(C)[C@@H]1CC[C@]2(CO)CC[C@]3(C)[C@H](CC[C@@H]4[C@@]5(C)CC[C@H](O)C(C)(C)[C@@H]5CC[C@]43C)[C@@H]12` [Compound 2, betulin]: the figures for the IC50 at α-glucosidase (maltase), against FAS from chicken liver and at XO were 88 µM, 63.2 µM and 69.9 µM, respectively.
